pIC50: −log10 of the molar value. Activity calls are given as the source filed them. The rule behind the calls is not given here.
What was measured:
[1] = Clearance in rat at 2 mg/kg, iv or 5 mg/kg, po; format: ADME, organism-based; details: in vivo
Summary of the method: (§1)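 Single-dose PK study in mouse and rat (2 mg/kg iv, 5 mg/kg po), cynomolgus monkey (1 mg/kg iv and po) and dog (0.1 mg/kg iv, 1 mg/kg po). Dosing vehicle was 1:4:5 EtOH/propylene glycol/PEG400. Clearance, Vss, half-life, Cmax, Tmax, AUC (μM h) and oral %F were derived from plasma levels.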

[2] = Oral bioavailability in mouse at 5 mg/kg; format: ADME, organism-based; details: in vivo
Summary of the method: (§2)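 Single-dose PK in mouse and rat (2 mg/kg iv, 5 mg/kg po), cynomolgus monkey (1 mg/kg iv and po) and dog (0.1 mg/kg iv, 1 mg/kg po). Dosing vehicle was 1:4:5 EtOH/propylene glycol/PEG400. Parameters reported: clearance, Vss, half-life, Cmax, Tmax, AUC and oral bioavailability.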

Oryctolagus cuniculus [3] = assay: Antiatrial fibrillation activity in methoxamine-sensitised rabbit assessed as increase in atrial effective refractory period at 0.17 mg/kg, iv administered as 15 mins infusion relative to control; format: functional
Summary of the method: (§3)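 Rabbit, iv infusion of compound in DMF (0.17 mg/mL) with a 0.17 mg/kg maintenance dose. AERP was normalized to DMF vehicle, with time counted from the start of the maintenance infusion. Tissues were collected after 30 min. n = 3 rabbits; means ± standard error.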

Oryctolagus cuniculus [4] = assay: Antiatrial fibrillation activity in methoxamine-sensitised rabbit assessed as increase in atrial effective refractory period at 1 mg/kg, iv administered as 30 mins infusion relative to control; format: functional
Summary of the method: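 Rabbit, iv dosing at 1 or 3 mg/kg. AERP was measured at 10, 20 and 30 min time points as % prolongation, and plasma compound concentration was measured at the same time points and correlated with the AERP change.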

[5] = Volume of distribution at steady state in dog at 0.1 mg/kg, iv or 1 mg/kg, po; format: ADME, organism-based, Canis lupus familiaris; details: in vivo, read-out: Vdss; summary of the method: as §2
[6] = Volume of distribution at steady state in mouse at 2 mg/kg, iv or 5 mg/kg, po; format: ADME, organism-based; details: in vivo, read-out: Vdss; summary of the method: as §2
Plasma [7] = assay: Plasma concentration in pacing-induced mongrel dog heart failure model at 0.3 mg/kg, po; format: ADME, organism-based, Canis lupus familiaris; details: in vivo
Summary of the method: (§4)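 Simultaneous atrio-ventricular pacing dog model used to measure AF inducibility. Dogs were dosed orally at 0.1 mg/kg (n = 5) or 0.3 mg/kg (n = 6) in 10% EtOH/40% propylene glycol/50% PEG 400, and plasma concentration was measured alongside AF inductions and QTc.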

[8] = Clearance in cynomolgus monkey at 1 mg/kg, iv or 1 mg/kg, po; format: ADME, organism-based, Macaca fascicularis; details: in vivo; summary of the method: as §1
[9] = Half life in dog at 0.1 mg/kg, iv or 1 mg/kg, po; format: ADME, organism-based, Canis lupus familiaris; details: in vivo; summary of the method: as §1
[10] = Oral bioavailability in dog at 1 mg/kg; format: ADME, organism-based, Canis lupus familiaris; details: in vivo; summary of the method: as §2
[11] = Inhibition of sodium channel (unknown origin); design: species or system Homo sapiens
[12] = Volume of distribution at steady state in cynomolgus monkey at 1 mg/kg, iv or 1 mg/kg, po; format: ADME, organism-based, Macaca fascicularis; details: in vivo, read-out: Vdss; summary of the method: as §2
[13] = Half life in mouse at 2 mg/kg, iv or 5 mg/kg, po; format: ADME, organism-based; details: in vivo; summary of the method: as §1
Canis familiaris = assay: Antiarrhythmic activity in mongrel dog heart failure model assessed as reduction in mean number of pacing-induced atrial fibrillation at 0.1 to 0.3 mg/kg, po; format: functional, organism-based; details: Canis lupus familiaris
Summary of the method: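 Simultaneous atrio-ventricular pacing dog model of atrial arrhythmia. Compound was given orally at 0.1 or 0.3 mg/kg in 10% EtOH/40% propylene glycol/50% PEG 400. AF inducibility was scored as mean number of AF inductions and total AF duration, with QTc monitored and plasma concentration measured. n = 7 control, 5 (0.1 mg/kg) and 6 (0.3 mg/kg) dogs.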

[14] = Inhibition of IKs (unknown origin); design: species or system Homo sapiens
[15] = Inhibition of calcium channel (unknown origin); design: species or system Homo sapiens
[16] = Half life in rat at 2 mg/kg, iv or 5 mg/kg, po; format: ADME, organism-based; details: in vivo; summary of the method: as §1
Oryctolagus cuniculus [17] = assay: Antiatrial fibrillation activity in methoxamine-sensitised rabbit assessed as increase in atrial effective refractory period at 0.17 mg/kg, iv administered as 30 mins infusion relative to control; format: functional; summary of the method: as §3
[18] = Tmax in cynomolgus monkey at 1 mg/kg, iv or 1 mg/kg, po; format: ADME, organism-based, Macaca fascicularis; details: in vivo; summary of the method: as §2
[19] = Solubility of the compound in pH 1 to 8 solution using crystalline form; format: physicochemical
[20] = Tmax in rat at 2 mg/kg, iv or 5 mg/kg, po; format: ADME, organism-based; details: in vivo; summary of the method: as §2
Oryctolagus cuniculus [21] = assay: Antiatrial fibrillation activity in methoxamine-sensitised rabbit assessed as increase in atrial effective refractory period at 0.17 mg/kg, iv administered as 1 min infusion relative to control; format: functional; summary of the method: as §3
[22] = Clearance in dog at 0.1 mg/kg, iv or 1 mg/kg, po; format: ADME, organism-based, Canis lupus familiaris; details: in vivo; summary of the method: as §1
Plasma [23] = assay: Plasma concentration in pacing-induced mongrel dog heart failure model at 0.1 mg/kg, po; format: ADME, organism-based, Canis lupus familiaris; details: in vivo; summary of the method: as §4
[24] = target: Potassium voltage-gated channel subfamily A member 5 (Homo sapiens, UniProt P22460); assay: Inhibition of recombinant human Kv1.5 expressed in mouse L929 cells by patch clamp assay; format: cell-based
Chain of Potassium voltage-gated channel subfamily A member 5 (P22460 whole entry): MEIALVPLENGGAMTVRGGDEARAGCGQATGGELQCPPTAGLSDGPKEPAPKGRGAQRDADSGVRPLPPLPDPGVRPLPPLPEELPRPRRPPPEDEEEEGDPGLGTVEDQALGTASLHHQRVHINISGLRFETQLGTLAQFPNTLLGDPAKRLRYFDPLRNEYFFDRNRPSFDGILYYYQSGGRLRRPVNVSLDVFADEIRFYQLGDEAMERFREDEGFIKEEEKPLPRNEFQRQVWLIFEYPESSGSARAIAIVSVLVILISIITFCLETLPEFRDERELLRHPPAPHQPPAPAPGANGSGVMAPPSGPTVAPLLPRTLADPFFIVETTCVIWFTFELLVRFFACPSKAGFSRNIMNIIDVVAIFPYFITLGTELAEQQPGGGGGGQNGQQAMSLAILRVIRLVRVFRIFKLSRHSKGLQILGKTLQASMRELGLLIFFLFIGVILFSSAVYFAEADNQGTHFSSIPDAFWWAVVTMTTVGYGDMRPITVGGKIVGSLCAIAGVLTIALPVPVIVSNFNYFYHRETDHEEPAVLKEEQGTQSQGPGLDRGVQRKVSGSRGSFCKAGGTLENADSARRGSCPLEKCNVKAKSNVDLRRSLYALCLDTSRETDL
Summary of the method: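 Whole-cell patch clamp of IKur current in mouse L-929 cells transfected with human KV1.5 and stably expressing the channel.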

[25] = Oral bioavailability in rat at 5 mg/kg; format: ADME, organism-based; details: in vivo; summary of the method: as §2
[26] = AUC in dog at 0.1 mg/kg, iv or 1 mg/kg, po; format: ADME, organism-based, Canis lupus familiaris; details: in vivo; summary of the method: as §1
Oryctolagus cuniculus [27] = assay: Effect on ventricle effective refractory period in methoxamine-sensitised rabbit at 3 mg/kg, iv administered as 10 to 30 mins infusion; format: ADME, organism-based; details: in vivo

NS(=O)(=O)c1cncc(-c2nc(NCc3ccccn3)c3c(-c4ccccc4)cccc3n2)c1 [BMS-919373]
clearance [1]: 3.3 mL/min/kg | bioavailability [2]: 100% | Activity (Oryctolagus cuniculus [3]): 11% | Activity (Oryctolagus cuniculus [4]): 10.7% | Vd [5]: 0.2 L/kg | Vd [6]: 1.8 L/kg | concentration (Plasma [7]): 1840 nM | clearance [8]: 3.2 mL/min/kg | half-life [9]: 51 h | bioavailability [10]: 64% | pIC50 [11]: < 5.00 | Vd [12]: 1.2 L/kg | half-life [13]: 2 h | Activity (Canis familiaris): Active | pIC50 [14]: < 5.00 | pIC50 [15]: < 5.00 | half-life [16]: 3.2 h | Activity (Oryctolagus cuniculus [17]): 12.7% | Tmax [18]: 4.9 h | solubility [19]: Soluble | Tmax [20]: 2.6 h | Activity (Oryctolagus cuniculus [21]): 9.9% | clearance [22]: 0.05 mL/min/kg | concentration (Plasma [23]): 470 nM | pIC50 [24]: 7.30 to 7.34 | bioavailability [25]: 100% | AUC [26]: 590 µM·h | Activity (Oryctolagus cuniculus [27]): Non-Toxic

From ChEMBL document CHEMBL4014310, “Selective IKur Inhibitors for the Potential Treatment of Atrial Fibrillation: Optimization of the Phenyl Quinazoline Series Leading to Clinical Candidate 5-[5-Phenyl-4-(pyridin-2-ylmethylamino)quinazolin-2-yl]pyridine-3-sulfonamide” (J Med Chem, 2017)
